Data published in ChEMBL document CHEMBL3611968, “Reengineered tricyclic anti-cancer agents” (Bioorg Med Chem, 2015).
The source made the active and inactive calls. The calls are words filed in the database; no cut-off is given here.

Assays:
[1] = tested on: NCI-H1650; assay: Cytotoxicity against human NCI-H1650 cells assessed as growth inhibition after 48 hrs by MTT assay; type: functional
How it was run: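 H1650 cells were exposed to drug for 48 h at five concentrations bracketing 1–40 μM in 10 μM steps, with MTT read-out. GI50 is given only where the data form a sigmoidal dose response.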

[2] = biological target: RAC-alpha serine/threonine-protein kinase (Homo sapiens) (UniProt P31749); assay: Inhibition of AKT phosphorylation in human NCI-H1650 cells at 20 to 40 uM after 12 hrs by Western blot analysis; type: cell-based
[3] = tested on: NCI-H1650; assay: Inhibition of ERK phosphorylation in human NCI-H1650 cells at 20 to 40 uM after 12 hrs by Western blot analysis; type: cell-based
[4] = biological target: T1, D(4) dopamine receptor (Homo sapiens) (UniProt P21917); assay: Binding affinity to dopamine D4 receptor (unknown origin) at 0.1 mM by radioligand displacement assay relative to control
T1 sequence (whole entry): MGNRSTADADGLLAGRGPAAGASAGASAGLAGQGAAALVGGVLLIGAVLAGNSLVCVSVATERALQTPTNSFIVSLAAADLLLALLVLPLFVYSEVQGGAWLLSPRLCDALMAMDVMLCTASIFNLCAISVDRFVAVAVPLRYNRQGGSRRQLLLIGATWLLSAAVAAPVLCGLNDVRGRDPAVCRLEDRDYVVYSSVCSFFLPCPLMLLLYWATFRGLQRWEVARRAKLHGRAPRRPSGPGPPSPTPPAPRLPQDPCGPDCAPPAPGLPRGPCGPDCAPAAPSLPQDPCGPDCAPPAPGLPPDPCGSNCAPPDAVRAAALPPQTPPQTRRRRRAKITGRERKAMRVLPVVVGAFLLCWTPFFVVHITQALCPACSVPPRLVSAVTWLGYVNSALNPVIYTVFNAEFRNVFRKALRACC

[5] = biological target: D(2) dopamine receptor (Homo sapiens) (UniProt P14416); assay: Binding affinity to dopamine D2 receptor (unknown origin) at 0.1 mM by radioligand displacement assay relative to control
[6] = biological target: D(1B) dopamine receptor (Homo sapiens) (UniProt P21918); assay: Binding affinity to dopamine D5 receptor (unknown origin) at 0.1 mM by radioligand displacement assay relative to control
[7] = biological target: D(3) dopamine receptor (Homo sapiens) (UniProt P35462); assay: Binding affinity to dopamine D3 receptor (unknown origin) at 0.1 mM by radioligand displacement assay relative to control
[8] = biological target: D(1A) dopamine receptor (Homo sapiens) (UniProt P21728); assay: Binding affinity to dopamine D1 receptor (unknown origin) at 0.1 mM by radioligand displacement assay relative to control
Sequence of D(1A) dopamine receptor (Homo sapiens) (P21728 whole entry): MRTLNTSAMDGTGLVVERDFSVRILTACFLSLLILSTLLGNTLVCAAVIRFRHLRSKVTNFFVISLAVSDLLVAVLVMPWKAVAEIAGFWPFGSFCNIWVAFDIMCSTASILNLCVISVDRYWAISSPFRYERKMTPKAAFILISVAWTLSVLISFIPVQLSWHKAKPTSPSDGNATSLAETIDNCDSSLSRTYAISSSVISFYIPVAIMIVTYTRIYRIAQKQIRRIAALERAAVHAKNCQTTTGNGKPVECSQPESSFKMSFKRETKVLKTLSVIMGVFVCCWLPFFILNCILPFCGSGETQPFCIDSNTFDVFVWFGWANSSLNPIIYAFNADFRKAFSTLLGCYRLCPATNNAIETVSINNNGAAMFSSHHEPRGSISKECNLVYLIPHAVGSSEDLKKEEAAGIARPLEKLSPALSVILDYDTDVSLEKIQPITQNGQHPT

Sequence of D(3) dopamine receptor (Homo sapiens) (P35462 whole entry): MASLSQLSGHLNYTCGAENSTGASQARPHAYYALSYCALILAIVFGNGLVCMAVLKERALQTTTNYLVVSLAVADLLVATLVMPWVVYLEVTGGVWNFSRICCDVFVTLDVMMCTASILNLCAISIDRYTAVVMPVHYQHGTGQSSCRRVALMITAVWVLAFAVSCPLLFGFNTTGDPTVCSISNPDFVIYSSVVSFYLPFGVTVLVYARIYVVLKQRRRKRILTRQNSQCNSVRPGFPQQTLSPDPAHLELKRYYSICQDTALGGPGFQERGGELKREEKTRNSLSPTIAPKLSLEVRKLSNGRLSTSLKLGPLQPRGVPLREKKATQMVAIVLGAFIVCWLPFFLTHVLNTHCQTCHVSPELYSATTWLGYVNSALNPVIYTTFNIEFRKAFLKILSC
Sequence of RAC-alpha serine/threonine-protein kinase (Homo sapiens) (P31749 whole entry): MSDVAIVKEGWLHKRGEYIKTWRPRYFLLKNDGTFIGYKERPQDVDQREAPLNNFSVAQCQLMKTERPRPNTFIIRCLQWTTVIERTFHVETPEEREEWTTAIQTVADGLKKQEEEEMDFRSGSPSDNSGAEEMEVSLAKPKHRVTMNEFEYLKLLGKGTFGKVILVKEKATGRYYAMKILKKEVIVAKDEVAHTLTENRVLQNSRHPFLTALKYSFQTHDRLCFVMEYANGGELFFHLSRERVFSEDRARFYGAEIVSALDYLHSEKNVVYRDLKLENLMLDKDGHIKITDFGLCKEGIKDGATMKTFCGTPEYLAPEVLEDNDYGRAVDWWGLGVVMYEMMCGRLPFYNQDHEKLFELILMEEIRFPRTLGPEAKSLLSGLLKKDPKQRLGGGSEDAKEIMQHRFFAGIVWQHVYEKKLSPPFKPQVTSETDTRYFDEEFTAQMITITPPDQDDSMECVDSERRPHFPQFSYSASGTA
Sequence of D(2) dopamine receptor (Homo sapiens) (P14416 whole entry): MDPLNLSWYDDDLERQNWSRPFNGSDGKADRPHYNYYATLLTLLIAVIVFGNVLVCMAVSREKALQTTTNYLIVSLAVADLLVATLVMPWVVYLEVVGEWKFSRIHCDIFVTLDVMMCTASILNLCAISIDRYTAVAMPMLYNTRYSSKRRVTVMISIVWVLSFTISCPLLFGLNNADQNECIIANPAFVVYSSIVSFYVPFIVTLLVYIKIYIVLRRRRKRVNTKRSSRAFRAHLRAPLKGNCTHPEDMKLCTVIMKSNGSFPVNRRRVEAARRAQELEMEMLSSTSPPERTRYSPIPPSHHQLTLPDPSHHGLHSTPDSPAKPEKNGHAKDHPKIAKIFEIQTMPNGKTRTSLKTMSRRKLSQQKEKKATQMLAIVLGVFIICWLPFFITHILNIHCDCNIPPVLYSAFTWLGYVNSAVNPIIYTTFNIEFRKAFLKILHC
Sequence of D(1B) dopamine receptor (Homo sapiens) (P21918 whole entry): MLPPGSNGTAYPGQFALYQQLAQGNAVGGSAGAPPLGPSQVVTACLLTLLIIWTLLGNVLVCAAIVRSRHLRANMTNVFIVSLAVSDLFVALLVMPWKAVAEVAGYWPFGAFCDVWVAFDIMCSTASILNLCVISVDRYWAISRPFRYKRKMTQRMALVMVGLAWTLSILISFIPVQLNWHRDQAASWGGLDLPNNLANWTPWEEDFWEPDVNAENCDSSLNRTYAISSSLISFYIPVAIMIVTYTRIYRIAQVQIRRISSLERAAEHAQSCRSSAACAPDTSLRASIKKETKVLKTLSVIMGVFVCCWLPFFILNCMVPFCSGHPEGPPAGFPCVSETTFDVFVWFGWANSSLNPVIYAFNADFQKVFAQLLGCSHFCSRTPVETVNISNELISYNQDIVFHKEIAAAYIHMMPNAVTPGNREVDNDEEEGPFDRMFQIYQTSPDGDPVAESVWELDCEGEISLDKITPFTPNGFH

Structure (SMILES) | GI50 ([1]; NCI-H1650, 48 h) [µM] | GI50 [1] | other results
O=S(=O)(NCCCN1c2ccccc2CCc2ccc(Cl)cc21)c1ccc(C(F)(F)F)cc1 | 12.6 | – | –
O=S(=O)(NCCCN1c2ccccc2CCc2ccc(Cl)cc21)c1ccc(Cl)c(Cl)c1 | 21.3 | – | –
O=S(=O)(NCCCN1c2ccccc2CCc2ccc(Cl)cc21)c1ccc2ccccc2c1 | > 40 | – | –
O=S(=O)(NCCN1c2ccccc2Sc2ccc(Cl)cc21)c1ccc(Cl)cc1 | 20 | – | inhibition [2]: Active; inhibition [3]: Active
O=S(=O)(NCCN1c2ccccc2CCc2ccc(Cl)cc21)c1ccc(Cl)cc1 | 19.1 | – | –
O=S(=O)(NCCCN1c2ccccc2CCc2ccccc21)c1cccnc1 | – | inactive | –
CS(=O)(=O)c1ccc(S(=O)(=O)NCCCN2c3ccccc3CCc3ccc(Cl)cc32)cc1 | 15.1 | – | –
O=S(=O)(NCCCN1c2ccccc2CCc2ccc(Cl)cc21)c1cccc(OC(F)(F)F)c1 | 20 | – | –
Cc1ccccc1S(=O)(=O)NCCCN1c2ccccc2Sc2ccc(Cl)cc21 | – | inactive | –
Cc1ccc(S(=O)(=O)NCCCN2c3ccccc3CCc3ccc(Cl)cc32)cc1 | > 40 | – | inhibition [4]: < 5%; inhibition [5]: < 5%; inhibition [6]: < 10%; inhibition [7]: < 5%; inhibition [8]: < 5%
Cc1ccc(S(=O)(=O)NCCN2c3ccccc3Sc3ccc(Cl)cc32)cc1 | 24.4 | – | –
CCN(CC)C(C)CN1c2ccccc2Sc2ccccc21 (stereo not drawn) [ETHOPROPAZINE] | > 40 | – | –
CN(CCCN1c2ccccc2CCc2ccc(Cl)cc21)S(=O)(=O)c1ccc(OC(F)(F)F)cc1 | – | inactive | –
CC(CN1c2ccccc2Sc2ccccc21)N(C)C (stereo not drawn) [PROMETHAZINE] | > 40 | – | –
O=S(=O)(NCCCN(c1ccccc1)c1cccc(Cl)c1)c1ccc(C(F)(F)F)cc1 | – | inactive | –
O=S(=O)(NCCCN(c1ccccc1)c1cccc(Cl)c1)c1ccc(Cl)cc1 | – | inactive | –
